# How the values were obtained:
# [1] = Plasma clearance was measured in rat; type: ADME, organism-based; conditions: read-out: Clp
# How it was run: (§1)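 Pharmacokinetics in rat, dog and monkey. Dosing was iv 1 mpk and po 2 mpk.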
# Dipeptidyl peptidase 9 = Dipeptidyl peptidase 9 (Homo sapiens, UniProt Q86TI2); test: In vitro inhibitory concentration was measured against dipeptidylpeptidase 9
# Dipeptidyl peptidase 4 = Dipeptidyl peptidase 4 (Homo sapiens, UniProt P27487)
# Dipeptidyl peptidase 2 = Dipeptidyl peptidase 2 (Homo sapiens, UniProt Q9UHL4); test: In vitro inhibitory concentration was measured against quiescent cell proline dipeptidase
# [2] = Plasma half-life was measured in dog; type: ADME, cell-free, Canis lupus familiaris; how it was run: as §1
# [3] = Plasma half-life was measured in rat; type: ADME, organism-based; how it was run: as §1
# [4] = Maximum concentration in plasma of dog upon peroral dose of 2 mpk; type: ADME, organism-based, Canis lupus familiaris; parameters: dose 2 mpk, route oral; conditions: po, 2 mg/kg; how it was run: as §1
# [5] = Maximum concentration in plasma of rat upon peroral dose of 2 mpk; type: ADME, organism-based; parameters: dose 2 mpk, route oral; conditions: po, 2 mg/kg; how it was run: as §1
# [6] = Maximum concentration in plasma of monkey upon peroral dose of 2 mpk; type: ADME, organism-based; parameters: dose 2 mpk, route oral; conditions: cercopithecidae, po, 2 mg/kg; how it was run: as §1
# [7] = Plasma clearance was measured in dog; type: ADME, organism-based, Canis lupus familiaris; conditions: read-out: Clp; how it was run: as §1
# [8] = Plasma clearance was measured in monkey; type: ADME, organism-based; conditions: cercopithecidae, read-out: Clp; how it was run: as §1
# [9] = Oral bioavailability in dog; type: ADME, organism-based, Canis lupus familiaris; conditions: in vivo; how it was run: as §1
# [10] = Oral bioavailability in rat; type: ADME, organism-based; conditions: in vivo; how it was run: as §1
# [11] = Oral bioavailability in monkey; type: ADME, organism-based; conditions: cercopithecidae, in vivo; how it was run: as §1
# [12] = Plasma half-life was measured in monkey; type: ADME; conditions: cercopithecidae; how it was run: as §1
# [13] = Maximum concentration was measured in plasma of rat upon peroral dose of 2 mpk; type: ADME, organism-based; parameters: dose 2 mpk, route oral; conditions: po, 2 mg/kg; how it was run: as §1
# [14] = Plasma half-life was measured in plasma of rat; type: ADME, cell-free; how it was run: as §1
# [15] = Maximum concentration was measured in plasma of dog upon peroral dose of 2 mpk; type: ADME, organism-based, Canis lupus familiaris; parameters: dose 2 mpk, route oral; conditions: po, 2 mg/kg; how it was run: as §1
# [16] = Maximum concentration was measured in plasma of monkey upon peroral dose of 2 mpk; type: ADME, organism-based; parameters: dose 2 mpk, route oral; conditions: cercopithecidae, po, 2 mg/kg; how it was run: as §1
# Sequence of Dipeptidyl peptidase 9 (Q86TI2 whole entry): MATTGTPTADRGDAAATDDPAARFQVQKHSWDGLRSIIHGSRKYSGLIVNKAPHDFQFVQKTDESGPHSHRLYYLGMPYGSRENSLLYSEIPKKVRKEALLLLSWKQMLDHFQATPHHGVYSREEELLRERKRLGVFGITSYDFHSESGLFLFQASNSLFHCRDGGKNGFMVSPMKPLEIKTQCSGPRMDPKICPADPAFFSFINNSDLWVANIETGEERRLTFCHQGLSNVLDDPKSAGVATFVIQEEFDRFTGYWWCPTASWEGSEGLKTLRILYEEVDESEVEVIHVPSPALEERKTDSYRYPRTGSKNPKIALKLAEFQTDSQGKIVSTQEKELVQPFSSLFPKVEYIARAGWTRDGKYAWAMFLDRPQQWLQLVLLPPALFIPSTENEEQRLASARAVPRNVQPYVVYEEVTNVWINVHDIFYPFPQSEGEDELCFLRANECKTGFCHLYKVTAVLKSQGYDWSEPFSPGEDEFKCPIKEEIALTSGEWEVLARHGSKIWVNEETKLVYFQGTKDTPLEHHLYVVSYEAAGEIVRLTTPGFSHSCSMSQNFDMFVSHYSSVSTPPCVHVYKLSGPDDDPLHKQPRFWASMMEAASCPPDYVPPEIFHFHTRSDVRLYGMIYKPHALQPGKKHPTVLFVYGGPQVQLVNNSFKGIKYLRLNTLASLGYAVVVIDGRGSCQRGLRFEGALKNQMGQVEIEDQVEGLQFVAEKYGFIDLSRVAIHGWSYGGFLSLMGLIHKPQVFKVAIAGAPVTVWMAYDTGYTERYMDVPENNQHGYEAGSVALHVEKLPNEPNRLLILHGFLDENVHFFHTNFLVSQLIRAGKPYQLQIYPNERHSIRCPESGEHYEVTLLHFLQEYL
# Sequence of Dipeptidyl peptidase 4 (P27487 whole entry): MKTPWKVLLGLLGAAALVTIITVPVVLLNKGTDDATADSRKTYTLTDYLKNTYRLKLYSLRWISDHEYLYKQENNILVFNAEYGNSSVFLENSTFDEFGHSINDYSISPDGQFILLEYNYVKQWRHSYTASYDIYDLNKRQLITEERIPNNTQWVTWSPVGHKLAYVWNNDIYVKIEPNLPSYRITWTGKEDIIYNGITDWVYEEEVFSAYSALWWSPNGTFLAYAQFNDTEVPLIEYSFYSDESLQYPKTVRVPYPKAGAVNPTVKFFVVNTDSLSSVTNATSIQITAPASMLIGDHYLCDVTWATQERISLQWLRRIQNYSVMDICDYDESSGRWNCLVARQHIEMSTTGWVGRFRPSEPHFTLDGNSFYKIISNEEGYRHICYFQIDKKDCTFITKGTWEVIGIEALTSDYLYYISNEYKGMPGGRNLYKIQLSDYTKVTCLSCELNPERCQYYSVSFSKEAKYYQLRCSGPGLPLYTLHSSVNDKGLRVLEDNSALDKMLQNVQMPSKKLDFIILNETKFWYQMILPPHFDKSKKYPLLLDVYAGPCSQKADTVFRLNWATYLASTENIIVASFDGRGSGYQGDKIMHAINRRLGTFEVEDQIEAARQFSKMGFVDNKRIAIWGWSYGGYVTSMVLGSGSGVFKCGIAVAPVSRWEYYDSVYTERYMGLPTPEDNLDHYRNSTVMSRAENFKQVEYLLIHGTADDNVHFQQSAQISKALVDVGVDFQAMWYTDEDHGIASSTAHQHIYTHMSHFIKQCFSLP
SMILES,clearance [1],IC50 (Dipeptidyl peptidase 9),IC50 (Dipeptidyl peptidase 4),IC50 (Dipeptidyl peptidase 2),half-life [2],half-life [3],Cmax [4],Cmax [5],Cmax [6],clearance [7],clearance [8],bioavailability [9],bioavailability [10],bioavailability [11],half-life [12],Cmax [13],half-life [14],Cmax [15],Cmax [16]
CCc1nnc2n1CCN(C(=O)C[C@H](N)Cc1ccc(F)c(F)c1)C2.Cl,45 mL/min/kg,> 100 µM,0.231 µM,64 µM,2.3 h,2.7 h,730 nM,10 nM,12 nM,13 mL/min/kg,26 mL/min/kg,33%,2%,1%,1.3 h,,,,
Cl.N[C@@H](CC(=O)N1CCn2c(nnc2C(F)(F)F)C1)Cc1cc(F)ccc1F,43 mL/min/kg,> 100 µM,,> 100 µM,,,,,,,,,51%,,,190 nM,1.6 h,,
Cl.N[C@@H](CC(=O)N1CCn2c(nnc2C(F)(F)F)C1)Cc1ccc(F)c(F)c1,51 mL/min/kg,> 100 µM,,98 µM,,1.8 h,,,,,,,44%,,,140 nM,,,
N[C@@H](CC(=O)N1CCn2cnnc2C1)Cc1ccc(F)c(F)c1,,> 100 µM,0.455 µM,> 10 µM,,,,,,,,,,,,,,,
Cl.N[C@@H](CC(=O)N1CCn2c(nnc2C(F)(F)F)C1)Cc1cc(F)c(F)cc1F,,,,,4.9 h,1.7 h,,,,6 mL/min/kg,28 mL/min/kg,100%,,68%,3.7 h,330 nM,,2200 nM,330 nM
Cl.N[C@@H](CC(=O)N1CCn2cnnc2C1)Cc1cc(F)c(F)cc1F,40 mL/min/kg,> 100 µM,0.068 µM,> 10 µM,,1 h,,,,,,,3%,,,30 nM,,,
Cl.N[C@@H](CC(=O)N1CCn2c(nnc2C(F)(F)C(F)(F)F)C1)Cc1cc(F)ccc1F,109 mL/min/kg,> 100 µM,0.103 µM,> 100 µM,,1.5 h,,,,,,,1%,,,2 nM,,,
Cl.N[C@@H](CC(=O)N1CCn2c(nnc2C(F)(F)C(F)(F)F)C1)Cc1cc(F)c(F)cc1F,58 mL/min/kg,> 100 µM,0.071 µM,78 µM,,2.3 h,,,,,,,61%,,,160 nM,,,
N[C@@H](CC(=O)N1CCNCC1)Cc1ccc(F)c(F)c1,,,3.1 µM,,,,,,,,,,,,,,,,
